In ChEMBL document CHEMBL1687745 (Antimicrob Agents Chemother, 2009):
Converted amounts (≈) assume the structure as drawn. The source made the active and inactive calls. The calls are words filed in the database; no cut-off is given here.

Tests used:
Bacillus subtilis [1] = assay: Disruption of bacterial membrane permeability in Bacillus subtilis BD54 using DiSC3 fluorescent dye staining based fluorimetric assay; assay type: functional, organism-based
Method in brief: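 B. subtilis BD54 was grown in LB to OD600 0.4–0.5, washed and resuspended to OD600 0.1 in 5 mM HEPES pH 7.4 with 20 mM glucose. Cells were loaded with 1 µM DiSC3(5) for 10 min at room temperature, then 100 mM KCl was added. […] Fluorescence (ex 622/em 670 nm) was read after 5 min in eight wells per condition. DNP at 200 µg/ml served as positive control.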

Bacillus subtilis [2] = assay: Inhibition of DNA synthesis in Bacillus subtilis BD54 at 5 X MIC by [3H]thymidine incorporation assay; assay type: functional, organism-based
Method in brief: (§1)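 Precursors were [methyl-3H]thymidine (DNA), [5-3H]uridine (RNA), L-[4,5-3H]leucine (protein) and N-acetyl-D-[1-3H]glucosamine (cell wall). Samples taken over time, precipitated with equal volume of ice-cold 20% TCA, filtered on glass fibre, and counted. cpm plotted against time.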

Bacillus anthracis [3] = assay: Protection against Bacillus anthracis Sterne spores induced cell death in mouse J774A1 cells assessed as live viable cells at 10 uM by Sytox green dye staining assay relative to untreated control; assay type: functional, J774.A1
Bacillus anthracis [4] = assay: microbe, parasite or virus in culture; conditions: Ames
Staphylococcus aureus [5] = assay: Antimicrobial activity against methicillin-resistant Staphylococcus aureus clinical isolate by broth microdilution method; assay type: functional
Enterococcus faecalis [6] = assay: Antimicrobial activity against Enterococcus faecalis 29212 clinical isolate by broth microdilution method; assay type: functional
Enterococcus faecalis [7] = assay: Antimicrobial activity against Enterococcus faecalis clinical isolate by broth microdilution method; assay type: functional
Method in brief: (§2)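 Broth microdilution. Log-phase cultures (5 × 10^5 CFU/ml) seeded in 96-well plates with compound from 0 to 20 µM or 1% DMSO control. Incubated at 37°C for 16 to 20 h. Growth read as absorbance at 600 nm.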

Bacillus subtilis [8] = assay: Inhibition of RNA synthesis in Bacillus subtilis BD54 at 5 X MIC by [5-3H]uridine incorporation assay; assay type: functional; method in brief: as §1
[9] = tested on: Mycolicibacterium smegmatis; assay: Antimicrobial activity against Mycobacterium smegmatis 19420 by broth microdilution method; assay type: functional; method in brief: as §2
[10] = Cytotoxicity against human HeLa cells after 3 days by MTS assay in presence of 10% fetal calf serum; assay type: cell-based
Bacillus anthracis [11] = assay: Antimicrobial activity against Bacillus anthracis Ames by broth microdilution method in presence of 10% fetal calf serum; assay type: functional
Bacillus subtilis [12] = assay: Inhibition of cell wall synthesis in Bacillus subtilis BD54 at 5 X MIC by N-acetyl-D-[1-3H] glucosamine incorporation assay; assay type: functional; method in brief: as §1
Bacillus anthracis [13] = assay: Antimicrobial activity against Bacillus anthracis Sterne vegetative cells by broth microdilution method; assay type: functional
Yersinia pestis = assay: Antimicrobial activity against Yersinia pestis by broth microdilution method; assay type: functional
Bacillus anthracis [14] = assay: microbe, parasite or virus in culture; conditions: Ames; remark: listed apart in the source
Klebsiella pneumoniae = assay: Antimicrobial activity against Klebsiella pneumoniae 5657 by broth microdilution method; assay type: functional; method in brief: as §2
Enterococcus faecalis [15] = assay: Antimicrobial activity against vancomycin-resistant Enterococcus faecalis ATCC 51575 by broth microdilution method; assay type: functional
Brevibacillus brevis = assay: Antimicrobial activity against Bacillus brevis clinical isolate by broth microdilution method; assay type: functional; method in brief: as §2
Priestia megaterium = assay: Antimicrobial activity against Bacillus megaterium clinical isolate by broth microdilution method; assay type: functional
Bacillus licheniformis = assay: Antimicrobial activity against Bacillus licheniformis clinical isolate by broth microdilution method; assay type: functional
Burkholderia cepacia = assay: Antimicrobial activity against Burkholderia cepacia clinical isolate by broth microdilution method; assay type: functional; method in brief: as §2
Enterococcus faecium = assay: Antimicrobial activity against vancomycin-resistant Enterococcus faecium B42762 by broth microdilution method; assay type: functional
Bacillus anthracis [16] = assay: Inhibition of spore germination in Bacillus anthracis Sterne spores at MIC after 4 hrs; assay type: functional, organism-based
Burkholderia mallei = assay: Antimicrobial activity against Burkholderia mallei ATCC 23344 by broth microdilution method; assay type: functional
[17] = tested on: Mycolicibacterium smegmatis; assay: Antimicrobial activity against Mycobacterium smegmatis 35798 by broth microdilution method; assay type: functional; method in brief: as §2
Bacillus anthracis [18] = assay: Antimicrobial activity against Bacillus anthracis Vollum clinical isolate by broth microdilution method; assay type: functional
Bacillus subtilis [19] = assay: Antimicrobial activity against Bacillus subtilis clinical isolate by broth microdilution method; assay type: functional
Bacillus pumilus = assay: Antimicrobial activity against Bacillus pumilus clinical isolate by broth microdilution method; assay type: functional; method in brief: as §2
Bacillus anthracis [20] = assay: Antimicrobial activity against Bacillus anthracis Sterne spores by broth microdilution method; assay type: functional
Bacillus anthracis [21] = assay: Protection against Bacillus anthracis Sterne spores induced cell death in mouse J774A1 cells assessed as dead cells at 10 uM by Sytox green dye staining assay relative to untreated control; assay type: functional, J774.A1
Staphylococcus aureus [22] = assay: Antimicrobial activity against methicillin-resistant Staphylococcus aureus 1094 by broth microdilution method; assay type: functional
[23] = tested on: Mycolicibacterium smegmatis; assay: Antimicrobial activity against Mycobacterium smegmatis 700009 by broth microdilution method; assay type: functional; method in brief: as §2
[24] = tested on: Burkholderia thailandensis; assay: Antimicrobial activity against Burkholderia thailandensis by broth microdilution method; assay type: functional
[25] = tested on: Burkholderia pseudomallei; assay: Antimicrobial activity against Burkholderia pseudomallei DD503 by broth microdilution method; assay type: functional
Pseudomonas aeruginosa = assay: Antimicrobial activity against Pseudomonas aeruginosa PAO1 by broth microdilution method; assay type: functional; method in brief: as §2
Escherichia coli = assay: Antimicrobial activity against Escherichia coli J53 clinical isolate by broth microdilution method; assay type: functional
Staphylococcus aureus [26] = assay: Antimicrobial activity against Staphylococcus aureus ATCC 25923 by broth microdilution method; assay type: functional; method in brief: as §2
Staphylococcus aureus [27] = assay: Antimicrobial activity against Staphylococcus aureus by broth microdilution method; assay type: functional; method in brief: as §2
Staphylococcus aureus [28] = assay: Antibacterial activity against Staphylococcus aureus Smith infected in Swiss Webster mouse assessed as assessed as protection against microbe-induced mortality at 10 mg/kg, iv administered as single dose 15 mins post bacterial challenge measured 48 hrs post infection; assay type: functional
Method in brief: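 Swiss Webster mice (n = 10/group) were challenged i.p. with 8.3 × 10^8 CFU. After 15 min they received a single i.v. dose in 10% dimethyl acetamide–5% dextrose in water (pH 4.0), alongside vehicle and daptomycin (10 mg/kg) controls. Survival was followed for 48 h.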

Question: For `O=[N+]([O-])c1ccc(O)c([N+](=O)[O-])c1`, which Activity (Bacillus subtilis [1]) is on record?
Answer: The Activity was “Active”.

Question: With `c1cc2cc(-c3ccc4cc(-c5ccc6oc(C7=NCCN7)cc6c5)[nH]c4c3)[nH]c2cc1C1=NCCN1` as the compound, how does the inhibition (Bacillus subtilis [2]) read?
Answer: The inhibition was “Active”.

Question: What about the Activity (Bacillus anthracis [3]) of the same compound?
Answer: Its Activity is 75%.

Question: And the MBC (Bacillus anthracis [4])?
Answer: The MBC was 1.2 µg/mL (≈ 2.48 µM).

Question: What about the MIC (Bacillus anthracis [4]) of the same compound?
Answer: Its MIC is 0.2 µg/mL (≈ 0.413 µM).

Question: And the MIC (Staphylococcus aureus [5])?
Answer: Its MIC is 2.8 µg/mL (≈ 5.78 µM).

Question: What about the MIC (Enterococcus faecalis [6]) of the same compound?
Answer: Its MIC is 0.1 µg/mL (≈ 0.206 µM).

Question: What about the MIC (Enterococcus faecalis [7]) of the same compound?
Answer: The MIC was 0.7 µg/mL (≈ 1.44 µM).

Question: What about the “inhibition (INH)” value (Bacillus subtilis [8]) of the same compound?
Answer: Its value is 40%.

Question: What about the MIC [9] of the same compound?
Answer: Its MIC is 0.1 µg/mL (≈ 0.206 µM).

Question: What about the CC50 at 72 h [10] of the same compound?
Answer: Its CC50 at 72 h is 17 µg/mL.

Question: And the MIC (Bacillus anthracis [11])?
Answer: The MIC was 1.4 µg/mL.

Question: And the “inhibition (INH)” value (Bacillus subtilis [12])?
Answer: Its value is 40%.

Question: What about the MIC (Bacillus anthracis [13]) of the same compound?
Answer: The MIC was 0.7 µg/mL (≈ 1.44 µM).

Question: And the MIC (Yersinia pestis)?
Answer: Its MIC is 9.7 µg/mL (≈ 20 µM).

Question: What about the MBC (Bacillus anthracis [14]) of the same compound?
Answer: The MBC was 2.8 µg/mL (≈ 5.78 µM).

Question: And the MIC (Bacillus anthracis [14])?
Answer: Its MIC is 1.4 µg/mL (≈ 2.89 µM).

Question: What about the MIC (Klebsiella pneumoniae) of the same compound?
Answer: Its MIC is 16 µg/mL (≈ 33 µM).

Question: And the MIC (Enterococcus faecalis [15])?
Answer: Its MIC is 0.1 µg/mL (≈ 0.206 µM).

Question: What about the MIC (Brevibacillus brevis) of the same compound?
Answer: Its MIC is 0.2 µg/mL (≈ 0.413 µM).

Question: What about the MIC (Priestia megaterium) of the same compound?
Answer: Its MIC is 0.4 µg/mL (≈ 0.825 µM).

Question: What about the MIC (Bacillus licheniformis) of the same compound?
Answer: The MIC was 1.4 µg/mL (≈ 2.89 µM).

Question: What about the MIC (Burkholderia cepacia) of the same compound?
Answer: Its MIC is 22 µg/mL (≈ 45.4 µM).

Question: And the MIC (Enterococcus faecium)?
Answer: Its MIC is 0.1 µg/mL (≈ 0.206 µM).

Question: What about the inhibition (Bacillus anthracis [16]) of the same compound?
Answer: The inhibition was “inactive”.

Question: What about the MIC (Burkholderia mallei) of the same compound?
Answer: Its MIC is greater than 9.7 µg/mL.

Question: What about the MIC [17] of the same compound?
Answer: Its MIC is less than 0.1 µg/mL.

Question: And the MBC (Bacillus anthracis [18])?
Answer: Its MBC is 0.4 µg/mL (≈ 0.825 µM).

Question: What about the MIC (Bacillus anthracis [18]) of the same compound?
Answer: The MIC was 0.4 µg/mL (≈ 0.825 µM).

Question: What about the MIC (Bacillus subtilis [19]) of the same compound?
Answer: The MIC was 0.4 µg/mL (≈ 0.825 µM).

Question: What about the MIC (Bacillus pumilus) of the same compound?
Answer: The MIC was 0.4 µg/mL (≈ 0.825 µM).

Question: And the MIC (Bacillus anthracis [20])?
Answer: The MIC was 0.4 µg/mL (≈ 0.825 µM).

Question: What about the Activity (Bacillus anthracis [21]) of the same compound?
Answer: The Activity was 24%.

Question: What about the MIC (Staphylococcus aureus [22]) of the same compound?
Answer: Its MIC is 0.5 µg/mL (≈ 1.03 µM).

Question: And the MIC [23]?
Answer: The MIC was less than 0.1 µg/mL.

Question: And the MIC [24]?
Answer: Its MIC is 2.8 µg/mL (≈ 5.78 µM).

Question: And the MIC [25]?
Answer: Its MIC is greater than 9.7 µg/mL.

Question: And the MIC (Pseudomonas aeruginosa)?
Answer: The MIC was greater than 80 µg/mL.

Question: What about the MIC (Escherichia coli) of the same compound?
Answer: Its MIC is 1.4 µg/mL (≈ 2.89 µM).

Question: And the MIC (Staphylococcus aureus [26])?
Answer: The MIC was 0.3 µg/mL (≈ 0.619 µM).

Question: And the MIC (Staphylococcus aureus [27])?
Answer: The MIC was 0.7 µg/mL (≈ 1.44 µM).

Question: Which survival at 10 mg/kg (Staphylococcus aureus [28]) does the source give for `CCCCCCCCCC(=O)N[C@@H](Cc1c[nH]c2ccccc12)C(=O)N[C@H](CC(N)=O)C(=O)N[C@@H](CC(=O)O)C(=O)N[C@@H]1C(=O)NCC(=O)N[C@@H](CCCN)C(=O)N[C@@H](CC(=O)O)C(=O)N[C@H](C)C(=O)N[C@@H](CC(=O)O)C(=O)NCC(=O)N[C@H](CO)C(=O)N[C@@H]([C@H](C)CC(=O)O)C(=O)N[C@@H](CC(=O)c2ccccc2N)C(=O)O[C@@H]1C` here?
Answer: Its survival at 10 mg/kg is 80%.
